In brackets after ≈: the same amount, converted by molar mass. Activity calls are given as the source filed them. The calls are words filed in the database; no cut-off is given here.
Legend:
Escherichia coli [1] = experiment: Antimicrobial activity against Escherichia coli ATCC 25922 by broth microdilution method; format: functional
Method in brief: (§1)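 Two-fold broth microdilution in Mueller-Hinton broth. Compound in DMSO added to bacterial culture at 5 × 10^5 cells/ml, starting at 64 µg/ml, then serially doubled down. Incubated at 37 °C overnight and read as OD600. MIC taken as the minimum inhibitory concentration, obtained in at least two independent experiments.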

Pseudomonas aeruginosa = experiment: Antimicrobial activity against Pseudomonas aeruginosa ATCC 27853 by broth microdilution method; format: functional; method in brief: as §1
[2] = tested on: Salmonella enterica subsp. enterica serovar Paratyphi B; experiment: Antimicrobial activity against Salmonella paratyphi B CMCC 50094 by broth microdilution method; format: functional
Method in brief: (§2)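 Two-fold serial dilution in Mueller-Hinton broth, starting at 64 µg/ml. Compound was added as a DMSO solution to bacterial culture at 5 × 10^5 cells/ml, then double-diluted. Plates were incubated overnight at 37 °C and OD600 was read. MIC was taken from at least two independent experiments.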

Streptococcus = experiment: Antimicrobial activity against hemolytic Streptococcus Group B CMCC 32210 by broth microdilution method; format: functional; method in brief: as §1
Staphylococcus aureus [3] = experiment: Antimicrobial activity against Staphylococcus aureus ATCC 25923 by broth microdilution method; format: functional; method in brief: as §1
[4] = tested on: Staphylococcus epidermidis; experiment: Antimicrobial activity against Staphylococcus epidermidis ATCC 12228 by broth microdilution method; format: functional; method in brief: as §1
Enterococcus faecalis = experiment: Antimicrobial activity against Enterococcus faecalis ATCC 29212 by broth microdilution method; format: functional; method in brief: as §1
Staphylococcus aureus [5] = experiment: Antimicrobial activity against methicillin-resistant Staphylococcus aureus ATCC 43300 by broth microdilution method; format: functional; method in brief: as §2
Candida albicans = experiment: Antifungal activity against Candida albicans ATCC 10231 by broth microdilution method; format: functional
[6] = target: DNA gyrase (Staphylococcus aureus) (UniProt P0A0K8+P20831); experiment: Inhibition of Staphylococcus aureus DNA gyrase supercoiling activity using pHOT1 DNA as substrate at 125 uM after 60 mins by agarose gel electrophoretic analysis; format: protein-complex assay
Method in brief: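 Supercoiling assay with 1 U DNA gyrase (E. coli or S. aureus) and 0.5 µg relaxed pHOT1 DNA in Tris–HCl pH 7.5 buffer (KCl, MgCl2, DTT, spermidine, 1 mM ATP, glycerol, BSA), ± compound, 37 °C for 60 min. Stopped with proteinase K, run on 1% agarose in TAE at 3 V/cm, stained with Gel Red and imaged under UV.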

Staphylococcus aureus [7] = experiment: Inhibition of Staphylococcus aureus topoisomerase 4-mediated relaxation of supercoiled pBR322 DNA at 1 uM after 30 mins by agarose gel electrophoretic analysis
Method in brief: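 Relaxation assay with 1 U Topo IV and 0.5 µg supercoiled pBR322 DNA in HEPES–KOH pH 7.6 buffer (potassium glutamate, magnesium acetate, DTT, 1 mM ATP, BSA), 37 °C for 30 min. Stopped with chloroform/iso-amyl alcohol (24:1), then run on 1% agarose gel in TAE at 5 V/cm.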

Escherichia coli [8] = experiment: Inhibition of Escherichia coli topoisomerase 4 assessed as decatenation of kDNA at 25 uM after 30 mins by electrophoresis
Method in brief: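 Decatenation assay with 1 U Topo IV and 200 ng catenated kDNA in HEPES–KOH pH 7.6 buffer (potassium glutamate, magnesium acetate, DTT, 1 mM ATP, BSA), 37 °C for 30 min. Stopped with chloroform/iso-amyl alcohol (24:1), then run on 1% agarose gel in TAE at 10 V/cm.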

Escherichia coli [9] = conditions: 1 to 125 uM
Staphylococcus aureus [10] = experiment: Ratio of MIC for vancomycin to compound for methicillin-resistant Staphylococcus aureus ATCC 43300 by broth microdilution method; format: functional

DNA gyrase (Staphylococcus aureus), sequence (P0A0K8 2-644 limits assumed): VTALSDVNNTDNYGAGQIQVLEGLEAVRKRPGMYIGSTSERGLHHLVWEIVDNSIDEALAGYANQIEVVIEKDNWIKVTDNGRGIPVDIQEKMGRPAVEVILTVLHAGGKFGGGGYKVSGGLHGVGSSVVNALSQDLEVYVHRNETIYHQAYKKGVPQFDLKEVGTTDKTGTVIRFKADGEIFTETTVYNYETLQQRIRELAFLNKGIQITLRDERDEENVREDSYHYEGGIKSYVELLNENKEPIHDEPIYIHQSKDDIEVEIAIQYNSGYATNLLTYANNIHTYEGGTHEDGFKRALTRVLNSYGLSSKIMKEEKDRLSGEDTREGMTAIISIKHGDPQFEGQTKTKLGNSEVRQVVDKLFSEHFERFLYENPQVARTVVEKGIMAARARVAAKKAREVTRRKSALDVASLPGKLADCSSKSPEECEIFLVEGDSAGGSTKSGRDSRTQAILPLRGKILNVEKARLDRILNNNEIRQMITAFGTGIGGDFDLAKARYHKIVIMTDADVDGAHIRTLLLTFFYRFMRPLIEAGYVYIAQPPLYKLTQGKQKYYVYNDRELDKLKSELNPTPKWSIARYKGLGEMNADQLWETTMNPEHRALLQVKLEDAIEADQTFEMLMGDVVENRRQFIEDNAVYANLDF
DNA gyrase (Staphylococcus aureus), sequence (P20831 whole entry partner): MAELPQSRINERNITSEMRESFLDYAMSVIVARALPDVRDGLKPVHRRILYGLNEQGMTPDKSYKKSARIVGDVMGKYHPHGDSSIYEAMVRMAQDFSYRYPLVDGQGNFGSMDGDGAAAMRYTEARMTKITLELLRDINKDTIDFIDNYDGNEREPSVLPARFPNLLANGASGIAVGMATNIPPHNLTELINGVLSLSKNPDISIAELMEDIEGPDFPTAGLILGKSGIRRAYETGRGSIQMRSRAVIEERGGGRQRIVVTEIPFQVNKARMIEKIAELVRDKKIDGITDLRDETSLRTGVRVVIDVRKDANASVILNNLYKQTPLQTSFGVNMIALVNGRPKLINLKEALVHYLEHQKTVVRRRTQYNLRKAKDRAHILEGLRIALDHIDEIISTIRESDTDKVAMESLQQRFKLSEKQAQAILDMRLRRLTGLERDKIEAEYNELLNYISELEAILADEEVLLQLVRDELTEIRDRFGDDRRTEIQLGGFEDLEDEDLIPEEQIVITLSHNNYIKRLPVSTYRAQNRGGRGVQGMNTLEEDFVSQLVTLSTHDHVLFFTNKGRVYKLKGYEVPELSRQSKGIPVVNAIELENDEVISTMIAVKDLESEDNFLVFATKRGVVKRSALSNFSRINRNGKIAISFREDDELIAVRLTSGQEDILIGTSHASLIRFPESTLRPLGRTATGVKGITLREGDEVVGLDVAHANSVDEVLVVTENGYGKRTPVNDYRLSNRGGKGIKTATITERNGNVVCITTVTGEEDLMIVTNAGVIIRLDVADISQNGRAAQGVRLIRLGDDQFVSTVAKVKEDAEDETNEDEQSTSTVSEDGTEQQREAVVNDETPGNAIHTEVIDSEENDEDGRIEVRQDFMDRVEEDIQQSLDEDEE

SMILES | MIC (Escherichia coli [1]) [mg/L] | MIC (Pseudomonas aeruginosa) [mg/L] | MIC [2] [mg/L] | MIC (Streptococcus) [mg/L] | MIC (Staphylococcus aureus [3]) [mg/L] | MIC [4] [mg/L] | MIC (Enterococcus faecalis) [mg/L] | MIC (Staphylococcus aureus [5]) [mg/L] | MIC (Candida albicans) [mg/L] | inhibition [6] | inhibition (Staphylococcus aureus [7]) | inhibition (Escherichia coli [8]) | inhibition (Escherichia coli [9]) | Ratio (Staphylococcus aureus [10])
O=C1c2cccnc2C(=O)c2c1c(C(=O)NCCN1CCOCC1)c1ccc(Br)cn21 | 64 (≈ 132 µM) | 64 (≈ 132 µM) | > 64 | 0.5 (≈ 1.03 µM) | 1 (≈ 2.07 µM) | 4 (≈ 8.28 µM) | 4 (≈ 8.28 µM) | 8 (≈ 16.6 µM) | > 64 |  |  |  |  | 
O=C1c2cccnc2C(=O)c2c1c(C(=O)NCCCN1CCCCC1)c1ccc(Br)cn21 | > 64 | > 64 | > 64 | 1 (≈ 2.02 µM) | 2 (≈ 4.04 µM) | 8 (≈ 16.1 µM) | 2 (≈ 4.04 µM) | 4 (≈ 8.07 µM) | > 64 |  |  |  |  | 
CCN(CC)C(=O)c1c2c(n3cc(Br)ccc13)C(=O)c1ncccc1C2=O | > 64 | > 64 | > 64 | 8 (≈ 18.8 µM) | 8 (≈ 18.8 µM) | 16 (≈ 37.5 µM) | 16 (≈ 37.5 µM) | 16 (≈ 37.5 µM) | > 64 |  |  |  |  | 
O=C1c2cccnc2C(=O)c2c1c(C(=O)N1CCSCC1)c1ccc(Br)cn21 | > 64 | > 64 | > 64 | 64 (≈ 140 µM) | > 64 | > 64 | > 64 | 64 (≈ 140 µM) | > 64 |  |  |  |  | 
O=C(O)c1cn(C2CC2)c2cc(N3CCNCC3)c(F)cc2c1=O |  |  |  |  |  |  |  |  |  | inactive | Active | Active | Active | 
O=C1c2cccnc2C(=O)c2c1c(C(=O)OCCN1CCCCC1)c1ccc(Br)cn21 | 4 (≈ 8.29 µM) | > 64 | 16 (≈ 33.2 µM) | 0.031 (≈ 0.0643 µM) | 0.063 (≈ 0.131 µM) | 0.063 (≈ 0.131 µM) | 0.031 (≈ 0.0643 µM) | 0.5 (≈ 1.04 µM) | > 64 |  |  |  |  | 
O=C1c2cccnc2C(=O)c2c1c(C(=O)N1CCCC1)c1ccc(Br)cn21 | > 64 | > 64 | > 64 | 16 (≈ 37.7 µM) | 8 (≈ 18.9 µM) | 32 (≈ 75.4 µM) | > 64 | 64 (≈ 151 µM) | > 64 |  |  |  |  | 
O=C1c2cccnc2C(=O)c2c1c(C(=O)OCCN1CCOCC1)c1ccc(Br)cn21 | 32 (≈ 66.1 µM) | > 64 | > 64 | 0.063 (≈ 0.13 µM) | 0.25 (≈ 0.516 µM) | 0.25 (≈ 0.516 µM) | 0.13 (≈ 0.268 µM) | 0.25 (≈ 0.516 µM) | > 64 |  |  |  |  | 
O=C1c2cccnc2C(=O)c2c1c(C(=O)NCCN1CCCCC1)c1ccc(Br)cn21 | 64 (≈ 133 µM) | 64 (≈ 133 µM) | 64 (≈ 133 µM) | 0.5 (≈ 1.04 µM) | 1 (≈ 2.08 µM) | 1 (≈ 2.08 µM) | 2 (≈ 4.15 µM) | 2 (≈ 4.15 µM) | > 64 |  |  |  |  | 
O=C1c2cccnc2C(=O)c2c1c(C(=O)NCCCN1CCCC1)c1ccc(Br)cn21 | > 64 | > 64 | > 64 | 1 (≈ 2.08 µM) | 8 (≈ 16.6 µM) | 4 (≈ 8.31 µM) | 4 (≈ 8.31 µM) | 4 (≈ 8.31 µM) | > 64 |  |  |  |  | 
CN(C)CCOC(=O)c1c2c(n3cc(Br)ccc13)C(=O)c1ncccc1C2=O | 2 (≈ 4.52 µM) | > 64 | 1 (≈ 2.26 µM) | 0.031 (≈ 0.0701 µM) | 0.13 (≈ 0.294 µM) | 0.13 (≈ 0.294 µM) | 0.13 (≈ 0.294 µM) | 0.13 (≈ 0.294 µM) | > 64 |  |  |  |  | 
CCN(CC)CCCNC(=O)c1c2c(n3cc(Br)ccc13)C(=O)c1ncccc1C2=O | > 64 | > 64 | > 64 | 1 (≈ 2.07 µM) | 8 (≈ 16.6 µM) | 4 (≈ 8.28 µM) | 4 (≈ 8.28 µM) | 8 (≈ 16.6 µM) | > 64 |  |  |  |  | 
CN(C)CCCNC(=O)c1c2c(n3cc(Br)ccc13)C(=O)c1ncccc1C2=O | > 64 | > 64 | > 64 | 1 (≈ 2.2 µM) | 4 (≈ 8.79 µM) | 8 (≈ 17.6 µM) | 4 (≈ 8.79 µM) | 4 (≈ 8.79 µM) | > 64 |  |  |  |  | 
O=C1c2cccnc2C(=O)c2c1c(C(=O)N1CCOCC1)c1ccc(Br)cn21 | > 64 | > 64 | > 64 | 16 (≈ 36.3 µM) | 16 (≈ 36.3 µM) | 32 (≈ 72.7 µM) | > 64 | 64 (≈ 145 µM) | > 64 |  |  |  |  | 
O=C1c2cccnc2C(=O)c2c1c(C(=O)OCC(F)(F)F)c1ccc(Br)cn21 | > 64 | > 64 | > 64 | 0.031 (≈ 0.0684 µM) | 0.031 (≈ 0.0684 µM) | 0.016 (≈ 0.0353 µM) | 0.016 (≈ 0.0353 µM) | 0.031 (≈ 0.0684 µM) | > 64 |  |  |  |  | 32
CCN(CC)CCNC(=O)c1c2c(n3cc(Br)ccc13)C(=O)c1ncccc1C2=O | > 64 | > 64 | > 64 | 0.5 (≈ 1.07 µM) | 4 (≈ 8.52 µM) | 2 (≈ 4.26 µM) | 4 (≈ 8.52 µM) | 4 (≈ 8.52 µM) | > 64 |  |  |  |  | 
O=C1c2cccnc2C(=O)c2c1c(C(=O)NCCN1CCCC1)c1ccc(Br)cn21 | > 64 | > 64 | > 64 | 0.5 (≈ 1.07 µM) | 4 (≈ 8.56 µM) | 1 (≈ 2.14 µM) | 2 (≈ 4.28 µM) | 4 (≈ 8.56 µM) | > 64 |  |  |  |  | 
O=C1c2cccnc2C(=O)c2c1c(C(=O)NCCCN1CCOCC1)c1ccc(Br)cn21 | > 64 | > 64 | > 64 | 1 (≈ 2.01 µM) | 8 (≈ 16.1 µM) | 4 (≈ 8.04 µM) | 4 (≈ 8.04 µM) | 4 (≈ 8.04 µM) | > 64 |  |  |  |  | 
CN(C)CCNC(=O)c1c2c(n3cc(Br)ccc13)C(=O)c1ncccc1C2=O | > 64 | > 64 | > 64 | 0.5 (≈ 1.13 µM) | 4 (≈ 9.06 µM) | 2 (≈ 4.53 µM) | 1 (≈ 2.27 µM) | 4 (≈ 9.06 µM) | > 64 |  |  |  |  | 
CC(=O)N1CCN(C(=O)c2c3c(n4cc(Br)ccc24)C(=O)c2ncccc2C3=O)CC1 | > 64 | > 64 | > 64 | 16 (≈ 33.2 µM) | 64 (≈ 133 µM) | > 64 | > 64 | > 64 | > 64 |  |  |  |  | 
COC(=O)c1c2c(n3cc(Br)ccc13)C(=O)c1ncccc1C2=O | 64 (≈ 166 µM) | > 64 | > 64 | 0.031 (≈ 0.0805 µM) | 0.031 (≈ 0.0805 µM) | 0.016 (≈ 0.0415 µM) | 0.031 (≈ 0.0805 µM) | 0.063 (≈ 0.164 µM) | > 64 |  |  |  |  | 16
CN1CCN(C(=O)c2c3c(n4cc(Br)ccc24)C(=O)c2ncccc2C3=O)CC1 | > 64 | > 64 | > 64 | 8 (≈ 17.6 µM) | 16 (≈ 35.3 µM) | 32 (≈ 70.6 µM) | > 64 | 32 (≈ 70.6 µM) | > 64 |  |  |  |  | 
CC1(C)S[C@@H]2[C@H](NC(=O)Cc3ccccc3)C(=O)N2[C@H]1C(=O)O [PENICILLIN G] | 64 (≈ 191 µM) | > 64 | 2 (≈ 5.98 µM) | < 0.031 | < 0.031 | 16 (≈ 47.8 µM) | 2 (≈ 5.98 µM) | > 64 |  |  |  |  |  | 
O=C1c2cccnc2C(=O)c2c1c(C(=O)OCCF)c1ccc(Br)cn21 | > 64 | > 64 | > 64 | 0.031 (≈ 0.0743 µM) | 0.031 (≈ 0.0743 µM) | 0.016 (≈ 0.0384 µM) | 0.016 (≈ 0.0384 µM) | 0.063 (≈ 0.151 µM) | > 64 |  |  |  |  | 16

— ChEMBL document CHEMBL1828603, “Synthesis, antimicrobial activity and possible mechanism of action of 9-bromo-substituted indolizinoquinoline-5,12-dione derivatives” (2011)
